ChEMBL document CHEMBL4190388, “Discovery and Optimization of Indolyl-Containing 4-Hydroxy-2-Pyridone Type II DNA Topoisomerase Inhibitors Active against Multidrug Resistant Gram-negative Bacteria” (J Med Chem, 2018)
Converted amounts (≈) assume the structure as drawn.

Legend:
Escherichia coli [1] = experiment: Antibacterial activity against fluoroquinolone resistant Escherichia coli SKM18 by CLSI M100-S17 protocol based method; format: functional
Escherichia coli [2] = experiment: Antibacterial activity against wild type Escherichia coli ATCC 25922 by CLSI M100-S17 protocol based method; format: functional
Acinetobacter baumannii [3] = experiment: Antibacterial activity against wild type Acinetobacter baumannii ATCC BAA-747 by CLSI M100-S17 protocol based method; format: functional
Acinetobacter baumannii [4] = experiment: Antibacterial activity against fluoroquinolone resistant Acinetobacter baumannii isolate MMX2240 by CLSI M100-S17 protocol based method; format: functional
Klebsiella pneumoniae = experiment: Antibacterial activity against wild type Klebsiella pneumoniae ATCC 35657 by CLSI M100-S17 protocol based method; format: functional
Escherichia coli [5] = experiment: Antibacterial activity against wild type Escherichia coli ATCC 25922 in presence of HSA by CLSI M100-S17 protocol based method; format: functional
Escherichia coli [6] = experiment: Selectivity ratio of MIC for wild type Escherichia coli ATCC 25922 in presence of HSA to MIC for wild type Escherichia coli ATCC 25922; format: functional
Mus musculus [7] = experiment: Terminal half life in CD1 mouse plasma at 10 mg/kg, iv by LC-MS/MS analysis; format: ADME, organism-based; details: in vivo
Mus musculus [8] = experiment: AUC (0 to 24 hrs) in CD1 mouse plasma at 10 mg/kg, iv by LC-MS/MS analysis; format: ADME, organism-based; parameters: time < 24 hr, dose 10 mg/kg, route intravenous; details: in vivo
Summary of the method: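 CD-1 mice given a single 10 mg/kg iv dose (n = 3), in either 10% DMSO plus 1% Tween 80 in pH 8.0 phosphate buffer or 20% (2-hydroxypropyl)-β-cyclodextrin in pH 4.0 citrate buffer; plasma exposure measured.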

Mus musculus [9] = experiment: Volume of distribution at steady state in CD1 mouse plasma at 10 mg/kg, iv by LC-MS/MS analysis; format: ADME, organism-based; details: in vivo
[10] = Oral bioavailability in CD1 mouse plasma by LC-MS/MS analysis; format: ADME, organism-based
[11] = Fraction unbound in mouse plasma at 1 uM by equilibrium dialysis method; format: ADME, cell-free
Escherichia coli [12] = experiment: Antibacterial activity against quinolone resistance Escherichia coli isolate ELZ4251 harboring gyrA/parC mutant by CLSI M100-S17 protocol based method; format: functional
Escherichia coli [13] = experiment: Antibacterial activity against quinolone resistant Escherichia coli by broth microdilution method; format: functional; details: Escherichia coli; for MIC: read-out: MIC
Summary of the method: (§1)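 MICs were determined by CLSI broth methods, except that organisms were grown in brain–heart–infusion medium. The panel comprised wild-type and resistant E. coli and A. baumannii strains, including 12 strains whose details are given by reference.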

Escherichia coli [14] = experiment: Antibacterial activity against wild type Escherichia coli by broth microdilution method; format: functional; summary of the method: as §1
Escherichia coli [15] = experiment: Antibacterial activity against beta-lactam resistant Escherichia coli by broth microdilution method; format: functional; details: Escherichia coli; for MIC: read-out: MIC; summary of the method: as §1
Escherichia coli [16] = experiment: Antibacterial activity against aminoglycoside resistant Escherichia coli by broth microdilution method; format: functional; details: Escherichia coli; for MIC: read-out: MIC; summary of the method: as §1
Escherichia coli [17] = experiment: Antibacterial activity against multidrug resistant Escherichia coli by broth microdilution method; format: functional; details: Escherichia coli; for MIC: read-out: MIC; summary of the method: as §1
Acinetobacter baumannii [18] = experiment: Antibacterial activity against wild type Acinetobacter baumannii by broth microdilution method; format: functional; summary of the method: as §1
Acinetobacter baumannii [19] = experiment: Antibacterial activity against aminoglycoside resistant Acinetobacter baumannii by broth microdilution method; format: functional; details: Acinetobacter baumannii; for MIC: read-out: MIC; summary of the method: as §1
Acinetobacter baumannii [20] = experiment: Antibacterial activity against quinolone resistant Acinetobacter baumannii by broth microdilution method; format: functional; details: Acinetobacter baumannii; for MIC: read-out: MIC; summary of the method: as §1
Acinetobacter baumannii [21] = experiment: Antibacterial activity against beta-lactam resistant Acinetobacter baumannii by broth microdilution method; format: functional; details: Acinetobacter baumannii; for MIC: read-out: MIC; summary of the method: as §1
Acinetobacter baumannii [22] = experiment: Antibacterial activity against carbapenem resistant Acinetobacter baumannii by broth microdilution method; format: functional; details: Acinetobacter baumannii; for MIC: read-out: MIC; summary of the method: as §1
Acinetobacter baumannii [23] = experiment: Antibacterial activity against multidrug resistant Acinetobacter baumannii by broth microdilution method; format: functional; details: Acinetobacter baumannii; for MIC: read-out: MIC; summary of the method: as §1

SMILES | MIC (Escherichia coli [1]) | MIC (Escherichia coli [2]) | MIC (Acinetobacter baumannii [3]) | MIC (Acinetobacter baumannii [4]) | MIC (Klebsiella pneumoniae) | MIC (Escherichia coli [5]) | Ratio (Escherichia coli [6]) | beta t1/2 (Mus musculus [7]) | AUC (Mus musculus [8]) | Vdss (Mus musculus [9]) | bioavailability [10] | Fu [11] | MIC (Escherichia coli [12]) | MIC90 (Escherichia coli [13]) | MIC (Escherichia coli [13]) | MIC90 (Escherichia coli [14]) | MIC90 (Escherichia coli [15]) | MIC (Escherichia coli [15]) | MIC90 (Escherichia coli [16]) | MIC (Escherichia coli [16]) | other results
Cn1c(CNC2(C)CCC2)cc2cc3c(cc21)CCCc1c-3[nH]c(=O)c(C(=O)O)c1O | 1 µg/mL (≈ 2.37 µM) | 1 µg/mL (≈ 2.37 µM) | 0.5 µg/mL (≈ 1.19 µM) | 1 µg/mL (≈ 2.37 µM) | 1 µg/mL (≈ 2.37 µM) | 7.8 µg/mL | 4 - 16 | 3.1 h | 4580 ng·h/mL | 7.1 L/kg | 65% | 0.047 | – | – | – | – | – | – | – | – | –
Cn1c(CN2CCCC2)cc2cc3c(cc21)CCCc1c-3[nH]c(=O)c(C(=O)O)c1O | 0.78 µg/mL (≈ 1.91 µM) | 0.78 µg/mL (≈ 1.91 µM) | 0.78 µg/mL (≈ 1.91 µM) | 1.6 µg/mL (≈ 3.93 µM) | 0.78 µg/mL (≈ 1.91 µM) | 6.3 µg/mL | – | 2.8 h | 4050 ng·h/mL | 8.1 L/kg | 33% | 0.11 | 1.6 µg/mL (≈ 3.93 µM) | 0.5 µg/mL (≈ 1.23 µM) | 0.12 to 0.5 µg/mL (≈ 0.295 to 1.23 µM) | 0.5 µg/mL (≈ 1.23 µM) | 0.5 µg/mL (≈ 1.23 µM) | 0.12 to 0.5 µg/mL (≈ 0.295 to 1.23 µM) | 0.5 µg/mL (≈ 1.23 µM) | 0.12 to 0.5 µg/mL (≈ 0.295 to 1.23 µM) | MIC90 (Escherichia coli [17]): 0.5 µg/mL (≈ 1.23 µM); MIC (Escherichia coli [17]): 0.12 to 0.5 µg/mL (≈ 0.295 to 1.23 µM); MIC50 (Acinetobacter baumannii [18]): 2 µg/mL (≈ 4.91 µM); MIC90 (Acinetobacter baumannii [18]): 16 µg/mL (≈ 39.3 µM); MIC50 (Acinetobacter baumannii [19]): 2 µg/mL (≈ 4.91 µM); MIC90 (Acinetobacter baumannii [19]): 16 µg/mL (≈ 39.3 µM); MIC (Acinetobacter baumannii [19]): 0.12 to 16 µg/mL (≈ 0.295 to 39.3 µM); MIC50 (Acinetobacter baumannii [20]): 2 µg/mL (≈ 4.91 µM); MIC90 (Acinetobacter baumannii [20]): 16 µg/mL (≈ 39.3 µM); MIC (Acinetobacter baumannii [20]): 0.12 to 16 µg/mL (≈ 0.295 to 39.3 µM); MIC50 (Acinetobacter baumannii [21]): 2 µg/mL (≈ 4.91 µM); MIC90 (Acinetobacter baumannii [21]): 16 µg/mL (≈ 39.3 µM); MIC (Acinetobacter baumannii [21]): 0.12 to 16 µg/mL (≈ 0.295 to 39.3 µM); MIC50 (Acinetobacter baumannii [22]): 2 µg/mL (≈ 4.91 µM); MIC90 (Acinetobacter baumannii [22]): 16 µg/mL (≈ 39.3 µM); MIC (Acinetobacter baumannii [22]): 0.12 to 16 µg/mL (≈ 0.295 to 39.3 µM); MIC50 (Acinetobacter baumannii [23]): 2 µg/mL (≈ 4.91 µM); MIC90 (Acinetobacter baumannii [23]): 16 µg/mL (≈ 39.3 µM); MIC (Acinetobacter baumannii [23]): 0.12 to 16 µg/mL (≈ 0.295 to 39.3 µM)
CN(C)Cc1cc2cc3c(cc2n1C)CCCc1c-3[nH]c(=O)c(C(=O)O)c1O | 0.78 µg/mL (≈ 2.04 µM) | 0.78 µg/mL (≈ 2.04 µM) | 1.6 µg/mL (≈ 4.19 µM) | 1.6 µg/mL (≈ 4.19 µM) | 0.78 µg/mL (≈ 2.04 µM) | 12.5 µg/mL | 4 - 16 | 2.9 h | 3520 ng·h/mL | 11 L/kg | 42% | 0.1 | 1.6 µg/mL (≈ 4.19 µM) | 1 µg/mL (≈ 2.62 µM) | 0.25 to 2 µg/mL (≈ 0.655 to 5.24 µM) | 1 µg/mL (≈ 2.62 µM) | 1 µg/mL (≈ 2.62 µM) | 0.25 to 2 µg/mL (≈ 0.655 to 5.24 µM) | 1 µg/mL (≈ 2.62 µM) | 0.25 to 2 µg/mL (≈ 0.655 to 5.24 µM) | MIC50 (Escherichia coli [13]): 0.5 µg/mL (≈ 1.31 µM); MIC50 (Escherichia coli [14]): 0.5 µg/mL (≈ 1.31 µM); MIC50 (Escherichia coli [15]): 0.5 µg/mL (≈ 1.31 µM); MIC50 (Escherichia coli [16]): 0.5 µg/mL (≈ 1.31 µM); MIC50 (Escherichia coli [17]): 0.5 µg/mL (≈ 1.31 µM); MIC90 (Escherichia coli [17]): 1 µg/mL (≈ 2.62 µM); MIC (Escherichia coli [17]): 0.25 to 2 µg/mL (≈ 0.655 to 5.24 µM); MIC50 (Acinetobacter baumannii [18]): 2 µg/mL (≈ 5.24 µM); MIC90 (Acinetobacter baumannii [18]): > 16 µg/mL; MIC50 (Acinetobacter baumannii [19]): 2 µg/mL (≈ 5.24 µM); MIC (Acinetobacter baumannii [19]): 0.12 to 16 µg/mL (≈ 0.315 to 41.9 µM); MIC50 (Acinetobacter baumannii [20]): 2 µg/mL (≈ 5.24 µM); MIC (Acinetobacter baumannii [20]): 0.12 to 16 µg/mL (≈ 0.315 to 41.9 µM); MIC50 (Acinetobacter baumannii [21]): 2 µg/mL (≈ 5.24 µM); MIC (Acinetobacter baumannii [21]): 0.12 to 16 µg/mL (≈ 0.315 to 41.9 µM); MIC50 (Acinetobacter baumannii [22]): 2 µg/mL (≈ 5.24 µM); MIC (Acinetobacter baumannii [22]): 0.12 to 16 µg/mL (≈ 0.315 to 41.9 µM); MIC50 (Acinetobacter baumannii [23]): 2 µg/mL (≈ 5.24 µM); MIC (Acinetobacter baumannii [23]): 0.12 to 16 µg/mL (≈ 0.315 to 41.9 µM)
